The record followed here is ChEMBL document CHEMBL3779845, “Synthesis and antitumor activity evaluation of a novel combi-nitrosourea prodrug: Designed to release a DNA cross-linking agent and an inhibitor of O(6)-alkylguanine-DNA alkyltransferase” (Bioorg Med Chem, 2016).

The subject of series [1] is Calf thymus DNA. Nature of the series: Induction of dG-dC cross linking in calf thymus DNA assessed as level of dG-dC cross link per mg of DNA at 0.2 mM after 12 hrs by HPLC-ESI-MS/MS analysis. The following applies: Bos taurus. It is filed as nucleic-acid assay. The procedure, abridged:
(§1)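 CT DNA at 1 mg/mL in buffer (10 mM Tris, 50 mM NaCl, 50 mM Na2HPO4, pH 7.4) was given the compound from a DMSO solution and incubated 12 h at 37 °C. DNA was ethanol-precipitated and digested (DNase I, S1 nuclease, alkaline phosphatase, phosphodiesterase I), with 15N3-dG-dC internal standard at 9.6 nM final. Quantitation by isotope-dilution HPLC-ESI-MS/MS in positive SRM mode. Results given as fmol/mg DNA, mean ± SD of triplicates.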

The next series has as its system SF-126. Nature of the series: Potency index, ratio IC50 of ACNU to ratio IC50 of compound for human SF126 cells expressing low level of AGT. Type of series: functional.
A short description of series [2]: Cytotoxicity against human SF126 cells expressing low level of AGT assessed as cell survival after 24 hrs by CCK8 assay. Type of series: functional, cell-based. Conditions: SF-126, 24 h. The procedure, abridged:
(§2)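 Glioma cells kept in MEM-EBSS with 10% FBS, 37 °C, 5% CO2. Seeded 5000 cells/well, grown 24 h, then 24 h drug exposure over a range of concentrations. Read-out: CCK8 (10%, 3 h), A450. Survival % = (A_drug−A_blank)/(A_control−A_blank)×100. Mean ± SD of at least three independent experiments. DMSO or ethanol vehicle kept below 0.1%.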
In general terms: Tetrazolium dyes change colour on reduction, which living cells bring about.

Series [3] can be described thus: Retention time of the compound in PBS/MEM-EBSS by HPLC-UV analysis. It is filed as physicochemical. The following applies: buffer. The gist of the method: (§3)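 Stock dissolved in minimal DMSO, diluted into PBS (pH 7.4) or MEM-EBSS containing 10% FBS plus penicillin/streptomycin to 0.1 mM final. Incubated at 37 °C, with aliquots taken at set times over 8 h and frozen. Medium samples were deproteinized with an equal volume of acetonitrile and centrifuged. Analysis by HPLC-UV on C18, eluting 50% 50 mM ammonium acetate pH 4.5 / 50% methanol at 1.0 mL/min.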

Series [4] has as its system Calf thymus DNA. Nature of the series: Induction of dG-dC cross linking in calf thymus DNA after 12 hrs by HPLC-ESI-MS/MS analysis. Type of series: nucleic-acid assay. The following applies: Bos taurus. The gist of the method: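 Calf thymus DNA at 1 mg/mL in buffer (10 mM Tris, 50 mM NaCl, 50 mM Na2HPO4, pH 7.4) was treated with 0.1, 0.2 or 0.4 mM final for 12 h at 37 °C, then ethanol-precipitated. Digestion with DNase I, S1 nuclease, CIAP and phosphodiesterase I, spiked with 15N3-dG-dC internal standard. Isotope-dilution HPLC-ESI-MS/MS (SRM, positive mode), reported as fmol/mg DNA, mean ± SD of triplicates.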

Series [5] in a line: Half life of compound in MEM-EBSS by HPLC-UV analysis in presence of 10% fetal bovine serum. It is filed as physicochemical. Conditions: cattle, MEM-EBSS with 10% fetal bovine serum. The gist of the method:
as §3

Series [6] concerns Calf thymus DNA. Nature of the series: Induction of dG-dC cross linking in calf thymus DNA assessed as level of dG-dC cross link per mg of DNA at 0.1 mM after 12 hrs by HPLC-ESI-MS/MS analysis. Type of series: nucleic-acid assay. Conditions: Bos taurus. The procedure, abridged: as §1
Series [7] can be described thus: Half life of compound in PBS by HPLC-UV analysis.
A short description of series [8]: Cytotoxicity against human SF763 cells expressing high level of AGT assessed as cell survival after 24 hrs by CCK8 assay. Type of series: functional, cell-based. Conditions: SF763, 24 h. The procedure, abridged: as §2
Series [9] has as its system Calf thymus DNA. Nature of the series: Induction of dG-dC cross linking in calf thymus DNA assessed as level of dG-dC cross link per mg of DNA at 0.4 mM after 12 hrs by HPLC-ESI-MS/MS analysis. Type of series: nucleic-acid assay. The following applies: Bos taurus. The procedure, abridged: as §1
Series [10] in a line: Induction of dG-dC cross linking in human SF763 cells expressing high level of AGT assessed as level of dG-dC cross link per mg of DNA at 0.4 mM after 12 hrs by HPLC-ESI-MS/MS analysis. It is filed as functional. The gist of the method:
(§4)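 SF763 glioma cells (mer+, 119 fmol AGT/10^6 cells) in MEM-EBSS/10% FBS were grown to about 90% confluence and exposed for 12 h. DNA was isolated by proteinase K/RNase/phenol-chloroform, then digested with four enzymes and spiked with 15N3-dG-dC. Isotope-dilution HPLC-ESI-MS/MS; dG-dC given as fmol per mg DNA, with DNA estimated from dGuo content. Mean ± SD of triplicates.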

A short description of series [11]: Induction of dG-dC cross linking in human SF763 cells expressing high level of AGT assessed as level of dG-dC cross link per mg of DNA at 0.1 mM after 12 hrs by HPLC-ESI-MS/MS analysis. Type of series: functional. The procedure, abridged: as §4
Series [12] in a line: Cytotoxicity against human SF-767 cells expressing moderate level of AGT assessed as cell survival after 24 hrs by CCK8 assay. The following applies: SF767, 24 h.
Series [13] is described as follows: Induction of dG-dC cross linking in human SF763 cells expressing high level of AGT assessed as level of dG-dC cross link per mg of DNA at 0.2 mM after 12 hrs by HPLC-ESI-MS/MS analysis. Type of series: functional. The procedure, abridged: as §4
A short description of series [14]: Cytotoxicity against human SF763 cells expressing high level of AGT assessed as cell survival after 24 hrs by CCK8 assay in presence of O6-BG. It is filed as functional, cell-based. The following applies: SF763, 24 h. The gist of the method: (§5)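 Cells were seeded at 5000 cells/well and grown 24 h. They were pretreated 2 h with O6-BG at 20 µM final, then switched to fresh medium holding ACNU or BCNU at various concentrations for 24 h. Read-out: CCK8 (10%, 3 h), absorbance 450 nm. Survival expressed relative to untreated cells after blank subtraction. Mean ± SD, ≥3 independent experiments.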

The nature of series [15]: Cytotoxicity against human SF126 cells expressing low level of AGT assessed as cell survival after 24 hrs by CCK8 assay in presence of O6-BG. The following applies: SF-126, 24 h. It is filed as functional, cell-based. The procedure, abridged: as §5
Series [16] is described as follows: Cytotoxicity against human SF-767 cells expressing moderate level of AGT assessed as cell survival after 24 hrs by CCK8 assay in presence of O6-BG. Conditions: SF767, 24 h.
Series [17] in a line: Drug level in PBS treated with 3-(3-(((2-Amino-9H-purin-6-yl)oxy)methyl)benzyl)-1-(2-chloroethyl)-1-nitrosourea by HPLC-UV analysis. It is filed as physicochemical. The following applies: buffer. The gist of the method:
as §3

Series [18] in a line: Drug level in MEM-EBSS treated with 3-(3-(((2-Amino-9H-purin-6-yl)oxy)methyl)benzyl)-1-(2-chloroethyl)-1-nitrosourea by HPLC-UV analysis. It is filed as physicochemical. The gist of the method:
as §3

Series [19] is described as follows: Retention time of the compound in PBS/MEM-EBSS treated with 3-(3-(((2-Amino-9H-purin-6-yl)oxy)methyl)benzyl)-1-(2-chloroethyl)-1-nitrosourea by HPLC-UV analysis. The following applies: buffer. It is filed as physicochemical. The gist of the method: as §3
Series [20] is described as follows: Half life of compound in serum containing medium. It is filed as ADME. The gist of the method:
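Compound at 0.1 mM final (from DMSO stock) in MEM-EBSS with 10% FBS, penicillin/streptomycin, incubated 37 °C up to 8 h. Aliquots precipitated with equal volume acetonitrile, centrifuged, supernatant run on HPLC-UV. C18 column, 50% 50 mM ammonium acetate pH 4.5 / 50% methanol, 1.0 mL/min. Half-life read from degradation curve.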

Series [21] can be described thus: Cytotoxicity against human SF126 cells expressing low level of AGT assessed as cell death after 24 hrs by CCK8 assay. It is filed as functional, SF-126. The procedure, abridged:
as §2

The nature of series [22]: Cytotoxicity against human SF-767 cells expressing high level of AGT assessed as cell death after 24 hrs by CCK8 assay. It is filed as functional. The procedure, abridged: as §2
Series [23] in a line: Cytotoxicity against human SF763 cells expressing high level of AGT assessed as cell death after 24 hrs by CCK8 assay. Type of series: functional. The procedure, abridged:
as §2

pIC50: −log10 of the molar value.

What is called pIC50 is the negative decadic logarithm of the IC50, by convention in mol/L. By half-life is commonly meant the time in which the quantity being followed falls by half. The mortality is the percentage killed.

In the case of `Nc1nc(OCc2cccc(CNC(=O)N(CCCl)N=O)c2)c2nc[nH]c2n1`, the Activity was 6100 fmol in the series on Calf thymus DNA [1]; “Dose-dependent effect” with Calf thymus DNA [4]; 3880 fmol in the series on Calf thymus DNA [6]; 10300 fmol in the series with Calf thymus DNA [9]; 787 fmol in series [10]; 267 fmol in series [11]. In series [13], the Activity was found to be 713 fmol. For the same molecule, the “Ratio IC50” value in the series with SF-126 is more than 6. Also, the results for the pIC50 in series [2], in series [8] and in [12] were 4.30, 4.46 and 4.60, respectively. In [3], the Retention_time worked out at 23.93 min. The half-life in series [5] came to 18 min; in [7] it was 30 min.

Turning to `Cc1ncc(CNC(=O)N(CCCl)N=O)c(N)n1` [NIMUSTINE], the Activity with Calf thymus DNA [1] turned out to be 16800 fmol; in the series with Calf thymus DNA [6], 8750 fmol; in the series with Calf thymus DNA [9], 34900 fmol; in series [10], 568 fmol; in series [11], 172 fmol; in [13] it was 447 fmol. Besides, the pIC50 is 3.49 in [2]; 3.00 in series [14]; 3.51 in series [15]; less than 3.00 in series [8]; 3.40 in series [16]; 3.30 in series [12].

Turning to `Nc1nc(OCc2cccc(CN=C=O)c2)c2nc[nH]c2n1`, the Drug metabolism entry in series [17] and in series [18] was “metabolite_detected” throughout. In addition, the Retention_time in series [19] is 16.25 min.

`O=NN(CCCl)C(=O)NCCCl` [CARMUSTINE]: the Activity stood at 13600 fmol in the series with Calf thymus DNA [1]; 6160 fmol in the series with Calf thymus DNA [6]; 24300 fmol in the series on Calf thymus DNA [9]; 342 fmol in series [10]; 145 fmol in series [11]; 224 fmol in series [13]. Besides, the pIC50 was 4.70 in [2]; 4.26 in series [14]; 4.60 in [15]; 4.00 in series [8]; 4.52 in [16]; 4.35 in [12]. Further, the half-life in series [20] is 15 min.

For `NCc1cccc(COc2nc(N)nc3nc[nH]c23)c1`, the mortality in series [21], in [22] and in [23] was less than 3% throughout. In addition, the Drug metabolism entry in [17] and in series [18] was “metabolite_detected” in each case. In [19], this molecule had a Retention_time of 13.85 min.
